For test [1], the target named is T1, K-Ras (WT) (Homo sapiens, UniProt P01116). As to the kind of experiment: MST binding of labeled nucleotide.
Test [2] addresses T2, K-Ras (G12C) (Homo sapiens, UniProt P01116, G12C). As to the kind of experiment: MST binding of labeled nucleotide.
The test system of a further test is K-Ras. The following applies: Goebel and colleagues; cited from earlier work.
Test [3] has as its target T3, K-Ras (G12D) (Homo sapiens, UniProt P01116, G12D). Briefly: MST binding of labeled nucleotide. The following applies: read-out: MST GTP Kd.
Test [4] addresses T4, K-Ras (Q61H) (Homo sapiens, UniProt P01116, Q61H). Briefly: MST binding of labeled nucleotide. The following applies: read-out: MST GTP Kd.
Test [5] has as its target T5, Rac-1 (Homo sapiens, UniProt P63000). Briefly: MST binding of labeled nucleotide. The following applies: read-out: MST GTP Kd.
Test [6] has as its target T6, Rho-A (Homo sapiens, UniProt P61586). Briefly: MST binding of labeled nucleotide. The following applies: read-out: MST GTP Kd.
Test [7] has as its target T1, K-Ras (WT). Briefly: SPA with [32P]GTP. Type of test: binding. In short, it runs like this:
(§1)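 Saturation binding used [32P]GTP (3,000 Ci/mmol) at 2.5 nmol/L–10 µmol/L, with nonspecific signal defined by 800 mmol/L imidazole. Counts were converted to pmol, and Kd and Bmax fitted from bound versus free GTP. Three independent experiments, technical triplicates.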

In test [8] the target is T3, K-Ras (G12D). Briefly: SPA with [32P]GTP. Type of test: binding. In short, it runs like this: as §1
Test [9] deals with T2, K-Ras (G12C). Briefly: SPA with [32P]GTP. Format: binding. The method, boiled down:
as §1

Test [10] has as its target T4, K-Ras (Q61H). As to the kind of experiment: SPA with [32P]GTP. Type of test: binding. The method, boiled down: as §1
Test [11] deals with T5, Rac-1. As to the kind of experiment: SPA with [32P]GTP. Format: binding. In short, it runs like this:
as §1

The target of test [12] is T6, Rho-A. Briefly: SPA with [32P]GTP. Format: binding. In short, it runs like this:
as §1

Test [13] has as its target T1, K-Ras (WT). Briefly: Filtration binding assay with α-[32P]GTP. In short, it runs like this: (§2)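 Nucleotide-free His10-tagged K-Ras (residues 2–185) was expressed in E. coli and purified by Ni affinity and SEC. Varying protein amounts were incubated with α-[32P]GTP (2,594 Ci/mmol; 2.88 nmol/L final) for 5 min at 23°C in 100 µL. Samples were filtered through 0.45-µm MCE membranes, washed with ice-cold GTP-free assay buffer, and dried filters counted for dpm. Kd came from saturation binding and kon from a time course.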

Test [14] has as its target T3, K-Ras (G12D). As to the kind of experiment: Filtration binding assay with α-[32P]GTP. In short, it runs like this:
as §2

For a further test, the system named is H-Ras. The following applies: Feuerstein and colleagues; cited from earlier work.

T6 sequence (P61586 2-181): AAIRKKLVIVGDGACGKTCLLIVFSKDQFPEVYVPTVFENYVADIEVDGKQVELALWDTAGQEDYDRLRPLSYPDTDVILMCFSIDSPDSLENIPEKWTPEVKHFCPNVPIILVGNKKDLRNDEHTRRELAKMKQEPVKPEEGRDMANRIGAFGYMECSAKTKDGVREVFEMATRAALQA

Turning to `Nc1nc2c(ncn2[C@@H]2O[C@H](COP(=O)(O)OP(=O)(O)O)[C@@H](O)[C@H]2O)c(=O)[nH]1` [GDP], the Kd at K-Ras (WT) [1] (read-out: MST GDP Kd) came to 394 ± 54 nM; at K-Ras (G12C) [2] (read-out: MST GDP Kd), 360 ± 34 nM. The koff in the test on K-Ras was 1.1e-05 s⁻¹. Further, in the test with K-Ras, the kon was 4.22e+06 M⁻¹ s⁻¹.

On to `Nc1nc2c(ncn2[C@@H]2O[C@H](COP(=O)(O)OP(=O)(O)OP(=O)(O)O)[C@@H](O)[C@H]2O)c(=O)[nH]1` [GTP], for which the Kd at K-Ras (WT) [1] (read-out: MST GTP Kd, 23°C) was found to be 463 ± 23 nM; at K-Ras (G12D) [3], 244 ± 12 nM; on K-Ras (G12C) [2] (read-out: MST GTP Kd), 207 ± 46 nM; on K-Ras (Q61H) [4] it was 157 ± 21 nM; at Rac-1 [5], 166 ± 10 nM; at Rho-A [6], 130 ± 5 nM. For the same molecule, the Kd on K-Ras (WT) [7] (read-out: SPA GTP Kd, K-Ras (WT)) was found to be 246 ± 19 nM; on K-Ras (G12D) [8] (read-out: SPA GTP Kd), 280 ± 19 nM; on K-Ras (G12C) [9] (read-out: SPA GTP Kd) it was 359 ± 35 nM; at Rac-1 [11] (read-out: SPA GTP Kd) it was 151 ± 14 nM; on Rho-A [12] (read-out: SPA GTP Kd), 129 ± 12 nM; at K-Ras (WT) [13] (read-out: Filtration assay GTP Kd, K-Ras (WT), 23°C), 228 ± 26 nM. Besides, the Kd at K-Ras (G12D) [14] (read-out: Filtration assay GTP Kd, K-Ras (G12D), 23°C) stood at 345 ± 25 nM. In addition, the “SPA Bmax (mol:mol)” value on K-Ras (WT) [7] (K-Ras (WT), molar binding stoichiometry of GTP to protein) was 1.00 ± 0.01 mol:mol; at K-Ras (G12D) [8], 0.97 ± 0.01 mol:mol; at K-Ras (G12C) [9] it was 0.94 ± 0.02 mol:mol; on K-Ras (Q61H) [10], 0.96 ± 0.02 mol:mol; on Rac-1 [11], 1.03 ± 0.02 mol:mol; at Rho-A [12] it was 1.02 ± 0.02 mol:mol. The “kon by SPA” value at K-Ras (WT) [7] (WT K-Ras) came to 3.22e+08 M⁻¹ s⁻¹. The results for the “Filtration assay Bmax (mol:mol)” value on K-Ras (WT) [13] (K-Ras (WT)) and on K-Ras (G12D) [14] (K-Ras (G12D)) were 0.93 ± 0.03 mol:mol and 0.95 ± 0.02 mol:mol, respectively. Besides, the “kon by filtration binding assay” value on K-Ras (WT) [13] (K-Ras, time course study) turned out to be 2.13e+08 M⁻¹ s⁻¹; on K-Ras (G12D) [14] (G12D K-Ras mutant, time course study), 2.49e+08 M⁻¹ s⁻¹. In the test on H-Ras, the koff is 8e-05 s⁻¹. In addition, the kon with H-Ras was 2.9e+06 M⁻¹ s⁻¹.

These data come from PMC12757722 (Molecular Cancer Therapeutics, 2025).
